What all share (assay type): functional
Assay [1] relates to UACC-257. Description: Cytostatic activity against human UACC257 cells. The gist of the method:
(§1)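 Human tumour cell lines from the NCI-60 panel, tested at the US National Cancer Institute under the NIH Developmental Therapeutics Program protocol. A single-dose prescreen at 10 µM came first. Selected compounds then went to a 5-dose assay, which gave GI50 and TGI values in µM.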

The test system of assay [2] is MDA-MB-435. Briefly: Cytostatic activity against human MDA-MB-435 cells. The procedure, abridged:
(§2)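 NCI-60 human tumor cell line screen run by the US National Cancer Institute under the NIH Developmental Therapeutics Program protocol. A single-dose prescreen at 10 µM came first. Selected compounds then went into the 5-dose assay. Cytostatic activity is reported as GI50 (µM).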

The test system of assay [3] is Malme-3M. Description: Cytostatic activity against human MALME-3M cells. The procedure, abridged: as §2
The test system of assay [4] is UO-31. Briefly: Cytostatic activity against human UO31 cells. The procedure, abridged:
as §1

Assay [5] relates to U-251. Briefly: Cytostatic activity against human U251 cells. The gist of the method:
as §1

Assay [6] concerns M14. Description: Cytostatic activity against human M14 cells. The gist of the method: as §2
The subject of assay [7] is SNB-75. Description: Cytostatic activity against human SNB75 cells. The procedure, abridged: as §1
The subject of assay [8] is OVCAR-3. Description: Cytostatic activity against human OVCAR3 cells. The procedure, abridged: as §2
Assay [9] concerns MDA-MB-231. Description: Cytostatic activity against human MDA-MB-231/ATCC cells. The gist of the method:
as §2

Assay [10] concerns NCI-H522. Description: Cytostatic activity against human NCI-H522 cells. The gist of the method:
as §2

Assay [11] has as its system SF-268. Description: Cytostatic activity against human SF268 cells. The procedure, abridged: as §2
The subject of assay [12] is IGROV-1. Briefly: Cytostatic activity against human IGROV1 cells. The procedure, abridged:
as §2

The subject of assay [13] is HT-29. Briefly: Cytostatic activity against human HT-29 cells. The procedure, abridged: as §2
Assay [14] relates to UACC-62. Description: Cytostatic activity against human UACC62 cells. The procedure, abridged: as §1
Assay [15] concerns Hs-578T. Briefly: Cytostatic activity against human Hs 578T cells. The gist of the method: as §2
Assay [16] has as its system NCI-H460. Briefly: Cytostatic activity against human NCI-H460 cells. The procedure, abridged: as §2

Molecules are shown by their SMILES.

By GI50 is commonly meant the concentration that inhibits growth by half. A lower GI50 goes with greater sensitivity of the cells. `N=C(NO)NS(=O)(=O)c1cc(-c2nnc(-c3ccc(Cl)cc3)s2)c(Cl)cc1SCc1ccc2c(c1)OCO2`: the GI50 in assay [1] worked out at 3.55 µM; in assay [2] it was 2630 nM; in assay [3], 2.24 µM; in [4] it was 3.72 µM; in assay [5] it was 10.7 µM; in [6], 2140 nM. The GI50 in assay [7] was found to be 1780 nM; in assay [8], 1620 nM; in assay [9], 5.13 µM; in assay [10], 1860 nM; in [11], 2040 nM; in [12] it was 3.47 µM. In addition, the GI50 in [13] was 2290 nM; in assay [14], 2140 nM; in assay [15], 2.4 µM; in assay [16], 2340 nM.

Regarding `COc1cc(CSc2cc(Cl)c(-c3nnc(-c4ccc(Cl)cc4)s3)cc2S(=O)(=O)NC(=N)NO)cc(OC)c1OC`, the GI50 in [1] was 26.3 µM; in assay [3], 97.7 µM; in assay [4] it was 44.7 µM; in assay [6] it was 40700 nM; in assay [7] it was 25700 nM; in assay [8], 10200 nM. Further, the GI50 came to 8910 nM in [10]; 9550 nM in [11]; 58.9 µM in [12]; 6760 nM in assay [13]; 16200 nM in assay [14]; 8.13 µM in assay [15]. In assay [16], this compound returned a GI50 of 34700 nM.

`COc1cc(CSc2cc(Cl)c(-c3nc(-c4ccc(Cl)cc4)no3)cc2S(=O)(=O)NC(=N)NO)cc(OC)c1OC`: the GI50 in assay [1] was found to be 9.33 µM; in assay [3], 7.76 µM; in assay [4], 3.16 µM; in [6], 2190 nM; in [7], 2950 nM; in [8] it was 1910 nM. Also, the GI50 in [10] stood at 2140 nM; in assay [11], 2950 nM; in assay [12], 3.8 µM; in assay [13], 2950 nM; in [14], 1950 nM; in [15], 4.17 µM. The compound further had a GI50 in assay [16] of 2240 nM.

Regarding `N=C(NO)NS(=O)(=O)c1cc(-c2nc(-c3ccc(Cl)cc3)cs2)c(Cl)cc1SCc1ccc2c(c1)OCO2`, the GI50 was 3890 nM in assay [2]; 11.2 µM in assay [5]; 12.6 µM in assay [9]; 6460 nM in assay [11]; 25.1 µM in assay [12]; 7760 nM in [14].

In the case of `N=C(NO)NS(=O)(=O)c1cc(-c2nc(-c3ccc(Cl)cc3)no2)c(Cl)cc1SCc1ccc2c(c1)OCO2`, the GI50 in assay [1] is 1.91 µM; in [3], 2.63 µM; in assay [4] it was 1.91 µM; in [6], 1860 nM; in assay [7] it was 1740 nM; in [8], 1700 nM. In addition, the GI50 in assay [10] was determined as 1020 nM; in assay [11] it was 1820 nM; in [12], 2.14 µM; in assay [13], 1820 nM; in assay [14], 1700 nM; in assay [15], 2.69 µM. The GI50 in [16] is 2140 nM.

Consider `N=C(NO)NS(=O)(=O)c1cc(-c2nc(-c3ccccc3)cs2)c(Cl)cc1SCc1ccc2c(c1)OCO2`, for which the GI50 worked out at 2000 nM in assay [2]; 1.95 µM in assay [5]; 2.34 µM in assay [9]; 1860 nM in [11]; 2.82 µM in assay [12]; 2140 nM in assay [14].

With `COc1cc(CSc2cc(Cl)c(-c3nnc(-c4ccccc4)s3)cc2S(=O)(=O)NC(=N)NO)cc(OC)c1OC`, the GI50 in assay [1] amounted to 6.03 µM; in assay [3], 3.09 µM; in assay [4], 3.98 µM; in [6], 4070 nM; in assay [7], 1860 nM; in assay [8], 2190 nM. For the same compound, the GI50 in assay [10] came to 2040 nM; in assay [11], 2400 nM; in assay [12] it was 3.72 µM; in assay [13] it was 4170 nM; in assay [14] it was 3240 nM; in assay [15] it was 3.31 µM. Moreover, the concentration for 50% growth inhibition (GI50) in [16] was 3240 nM.

With `N=C(NO)NS(=O)(=O)c1cc(-c2nc(-c3ccccc3)no2)c(Cl)cc1SCc1ccc2c(c1)OCO2`, the GI50 in assay [1] is 2 µM; in assay [3], 2.19 µM; in assay [4] it was 1.66 µM; in [6], 1910 nM; in [7], 1550 nM; in [8], 1700 nM. The GI50 came to 1290 nM in assay [10]; 1910 nM in assay [11]; 2.57 µM in [12]; 2000 nM in [13]; 1820 nM in [14]; 2.63 µM in [15]. Moreover, in assay [16], growth was halved (GI50) at 2040 nM.

As to `COc1cc(CSc2cc(Cl)c(-c3nc(-c4ccccc4)no3)cc2S(=O)(=O)NC(=N)NO)cc(OC)c1OC`, the GI50 in assay [1] amounted to 13.2 µM; in assay [3], 13.5 µM; in [4], 4.47 µM; in [6], 6610 nM; in assay [7] it was 3980 nM; in assay [8] it was 4790 nM. Further, the GI50 in [10] came to 3800 nM; in [11], 6920 nM; in assay [12], 5.62 µM; in assay [13], 7240 nM; in [14], 3090 nM; in assay [15] it was 7.41 µM. Also, the GI50 in assay [16] was 4370 nM.

Values taken from ChEMBL document CHEMBL2062469, “1-(2-Mercaptobenzenesulfonyl)-3-hydroxyguanidines--novel potent antiproliferatives, synthesis and in vitro biological activity” (2012).
